Calls of active or inactive are those of the source.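 The calls were made as follows: active = IC50 at or below 10 µM; inactive = IC50 above 10 µM.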

The assay deals with HCV core protein (core106) dimerization. Kind of assay: inhibitors of HCV core self-association, IC50 – biochemical, AlphaScreen luminescence, powder samples, late-stage follow-up (AID 651577). Conditions: AlphaScreen GST-/Flag-core106 dimerization. The method in brief:
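Assay system: HCV core106 protein domain, GST-tagged and Flag-tagged forms / Amount: 150 nM GST-core106 plus 150 nM Flag-core106 / Signal: AlphaScreen bead-proximity luminescence / Replicates: triplicate wells per concentration / Incubation: 1 h protein preincubation, 1 h per bead addition / Probe or stimulus: Anti-Flag acceptor and glutathione donor beads, 20 µg/mL each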
In the case of `Cc1ccc(Cc2c(C)nc3nc(SCC(=O)NCCN4CCCN(S(C)(=O)=O)CC4)nn3c2C)cc1`, the IC50 was 510 nM.

`Cc1ccc(Cc2c(C)nc3nc(SCC(=O)NCCN4CCN(S(=O)(=O)c5ccccc5)CC4)nn3c2C)cc1`: the half-maximal inhibitory concentration (IC50) was 10200 nM.

With `Cc1ccc(Cc2c(C)nc3nc(SCC(=O)NCCN4CCCCC4)nn3c2C)cc1`, the IC50 result is “inactive”.

Turning to `Cc1ccc(Cc2c(C)nc3nc(SCC(=O)NCCN4CCN(Cc5ccccc5)CC4)nn3c2C)cc1`, the IC50 result was “inactive”.

Take `Cc1ccc(Cc2c(C)nc3nc(SCC(=O)NCCN4CCCCCC4)nn3c2C)cc1`: the IC50 was 1900 nM.

For the compound `Cc1ccc(Cc2c(C)nc3nc(SCC(=O)NCCN4CCCN(S(=O)(=O)c5ccccc5)CC4)nn3c2C)cc1`, the IC50 was 1600 nM.

Regarding `Cc1ccc(Cc2c(C)nc3nc(SCC(=O)NCCN4CCNCC4)nn3c2C)cc1`, the IC50 was 8400 nM.

On to `Cc1ccc(Cc2c(C)nc3nc(SCC(=O)NCCN4CCN(CCc5ccccc5)CC4)nn3c2C)cc1`, for which the IC50 result was “inactive”.

As to `Cc1ccc(Cc2c(C)nc3nc(SCC(=O)NCCN4CCN(C(=O)OC(C)(C)C)CC4)nn3c2C)cc1`, the IC50 result is “inactive”.

Take `Cc1ccc(Cc2c(C)nc3nc(SCC(=O)NCCN4CCOCC4)nn3c2C)cc1`: the IC50 was 1000 nM.

As to `Cc1ccc(Cc2c(C)nc3nc(SCC(=O)NCCN4CCN(Cc5ccc(Cl)cc5)CC4)nn3c2C)cc1`, the IC50 entry was “inactive”.

Take `Cc1ccc(Cc2c(C)nc3nc(SCC(=O)NCCN4CCCN(S(=O)(=O)c5ccc(C)cc5)CC4)nn3c2C)cc1`: the half-inhibitory concentration (IC50) is 2600 nM.

Turning to `Cc1ccc(Cc2c(C)nc3nc(SCC(=O)NCCN4CCN(Cc5ccc(F)cc5)CC4)nn3c2C)cc1`, the IC50 result was “inactive”.

Consider `Cc1ccc(Cc2c(CCc3ccccc3)nc3nc(SC(Cc4ccccc4)C(=O)NCCN4CCOCC4)nn3c2C)cc1` (centres undefined), for which the IC50 is 9900 nM.

For orientation: IC50 means the concentration at which inhibition is half-maximal.

Source of the values: PubChem BioAssay AID651577 (The Scripps Research Institute Molecular Screening Center, 2012).
